Data published in ChEMBL document CHEMBL3526048, “In vitro metabolism of rivoglitazone, a novel peroxisome proliferator-activated receptor γ agonist, in rat, monkey, and human liver microsomes and freshly isolated hepatocytes” (Drug Metab Dispos, 2011).

Key:
Liver microsome [1] = assay: Drug metabolism in human liver microsomes assessed as formation of 2-hydroxy-3-(4-((6-methoxy-1-methyl-1H-benzo[d]imidazol-2-yl)methoxy)phenyl)propanamide at 20 uM after 2 hrs by radio-HPLC/LC-MS/MS analysis in presence of NADPH-generating system and NADPH-generating system/SAM; assay type: ADME
Liver microsome [2] = assay: Drug metabolism in human liver microsomes assessed as formation of 2-mercapto-3-(4-((6-methoxy-1-methyl-1H-benzo[d]imidazol-2-yl)methoxy)phenyl)propanamide at 20 uM after 2 hrs by radio-HPLC/LC-MS/MS analysis in presence of NADPH-generating system and NADPH-generating system/SAM; assay type: ADME
Plasma = assay: Drug metabolism in po dosed monkey plasma assessed as formation of 5-(4-((6-methoxy-1H-benzo[d]imidazol-2-yl)methoxy)benzyl)thiazolidine-2,4-dione; assay type: ADME, organism-based, Macaca mulatta; settings: rhesus monkey, in vivo
[3] = molecular target: T1, UDP-glucuronosyltransferase 1A3 (Homo sapiens, UniProt P35503); assay: (§1) Activity of human UGT1A3 expressed in microsomes isolated from baculovirus infected insect cell assessed as enzyme-mediated 5-(4-((6-methoxy-1H-benzo[d]imidazol-2-yl)methoxy)benzyl)thiazolidine-2,4-dione formation at 20 uM after 4 hrs by radio-HPLC/LC-MS/MS analysis in presence of NADPH-generating system and NADPH-generating system/SAM in presence of UDPGA and UDPGA/SAM; assay type: ADME
T1 sequence (P35503 whole entry): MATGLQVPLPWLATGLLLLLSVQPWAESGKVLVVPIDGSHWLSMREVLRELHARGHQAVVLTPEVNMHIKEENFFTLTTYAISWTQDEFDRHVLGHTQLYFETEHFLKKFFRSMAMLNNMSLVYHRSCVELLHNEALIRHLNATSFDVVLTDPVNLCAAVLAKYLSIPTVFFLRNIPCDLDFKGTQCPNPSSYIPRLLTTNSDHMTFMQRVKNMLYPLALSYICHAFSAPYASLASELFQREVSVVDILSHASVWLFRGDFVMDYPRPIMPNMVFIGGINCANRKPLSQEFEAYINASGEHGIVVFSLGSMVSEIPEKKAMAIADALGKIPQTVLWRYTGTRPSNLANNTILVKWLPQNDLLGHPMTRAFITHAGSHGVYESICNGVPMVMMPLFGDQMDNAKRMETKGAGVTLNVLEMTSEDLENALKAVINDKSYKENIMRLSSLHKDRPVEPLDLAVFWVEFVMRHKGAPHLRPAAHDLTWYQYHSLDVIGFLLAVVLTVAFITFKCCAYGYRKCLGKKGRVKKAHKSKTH

Cytochrome P450 3A4 = Cytochrome P450 3A4 (Homo sapiens, UniProt P08684); assay: Activity of human CYP3A4 expressed in microsomes isolated from baculovirus infected insect cell assessed as enzyme-mediated 2-mercapto-3-(4-((6-methoxy-1-methyl-1H-benzo[d]imidazol-2-yl)methoxy)phenyl)propanamide formation at 20 uM after 2 hrs by radio-HPLC/LC-MS/MS analysis in presence of NADPH-generating system and NADPH-generating system/SAM; assay type: ADME
Cytochrome P450 3A4, sequence (P08684 whole entry): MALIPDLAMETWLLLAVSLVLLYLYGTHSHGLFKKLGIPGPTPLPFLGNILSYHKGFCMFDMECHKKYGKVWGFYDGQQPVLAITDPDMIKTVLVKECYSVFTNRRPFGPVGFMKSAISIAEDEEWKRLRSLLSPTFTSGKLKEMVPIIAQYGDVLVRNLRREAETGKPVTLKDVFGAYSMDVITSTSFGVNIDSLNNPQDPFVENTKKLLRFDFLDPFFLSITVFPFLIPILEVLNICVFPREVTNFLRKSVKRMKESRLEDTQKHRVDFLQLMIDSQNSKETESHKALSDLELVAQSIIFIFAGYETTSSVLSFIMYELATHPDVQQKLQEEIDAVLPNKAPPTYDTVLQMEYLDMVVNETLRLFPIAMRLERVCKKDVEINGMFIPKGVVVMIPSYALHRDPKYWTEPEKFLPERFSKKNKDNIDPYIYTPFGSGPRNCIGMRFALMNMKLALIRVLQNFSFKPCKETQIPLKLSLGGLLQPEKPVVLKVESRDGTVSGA

Cytochrome P450 3A5 = Cytochrome P450 3A5 (Homo sapiens, UniProt P20815); assay: Activity of human CYP3A5 expressed in microsomes isolated from baculovirus infected insect cell assessed as enzyme-mediated 3-(4-((6-methoxy-1-methyl-1H-benzo[d]imidazol-2-yl)methoxy)phenyl)-2-(methylsulfonyl)propanamide formation at 20 uM after 2 hrs by radio-HPLC/LC-MS/MS analysis in presence of NADPH-generating system/SAM; assay type: ADME
Cytochrome P450 3A5, sequence (P20815 whole entry): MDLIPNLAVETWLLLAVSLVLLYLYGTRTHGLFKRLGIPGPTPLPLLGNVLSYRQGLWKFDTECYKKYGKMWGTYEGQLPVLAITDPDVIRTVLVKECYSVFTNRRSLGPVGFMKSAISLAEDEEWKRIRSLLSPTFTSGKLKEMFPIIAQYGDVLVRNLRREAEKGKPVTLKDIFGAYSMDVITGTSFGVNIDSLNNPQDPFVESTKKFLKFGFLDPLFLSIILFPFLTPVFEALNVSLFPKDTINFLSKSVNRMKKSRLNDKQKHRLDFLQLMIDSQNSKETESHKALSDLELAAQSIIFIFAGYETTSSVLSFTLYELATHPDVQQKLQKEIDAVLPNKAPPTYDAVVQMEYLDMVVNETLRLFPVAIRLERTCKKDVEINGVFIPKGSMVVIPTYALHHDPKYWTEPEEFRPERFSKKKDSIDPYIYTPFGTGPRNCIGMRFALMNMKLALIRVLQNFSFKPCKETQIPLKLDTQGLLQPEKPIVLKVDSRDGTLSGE
In short: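 cDNA-expressed human CYP3A5 in baculovirus-insect-cell microsomes (1 mg/ml protein) was incubated with [¹⁴C]rivoglitazone (20 μM) in 50 mM potassium phosphate (pH 7.4) or 100 mM Tris-HCl (pH 7.5). NADPH-generating system: 2 mM NADP⁺, 20 mM glucose 6-phosphate, 2 units/ml G6PDH, 10 mM MgCl₂. Incubation ran 2 h at 37°C with shaking; insect-cell control supersomes served as control. Acetonitrile stop, supernatant concentrated, then radio-HPLC, LC-MS and LC-MS/MS.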

[4] = Drug metabolism in cynomolgus monkey liver microsomes assessed as formation of 2-((4-((2,4-dioxothiazolidin-5-yl)methyl)phenoxy)methyl)-1-methyl-1H-benzo[d]imidazol-6-yl hydrogen sulfate at 20 uM by radio-HPLC/LC-MS/MS analysis; assay type: ADME, Macaca fascicularis
Cytochrome P450 1A2 = molecular target: T2, Cytochrome P450 1A2 (Homo sapiens, UniProt P05177); assay: Activity of human CYP1A2 expressed in microsomes isolated from baculovirus infected insect cell assessed as enzyme-mediated 2-amino-3-((1-carboxy-2-(4-((6-methoxy-1-methyl-1H-benzo[d]imidazol-2-yl)methoxy)phenyl)ethyl)disulfanyl)propanoic acid formation at 20 uM after 2 hrs by radio-HPLC/LC-MS/MS analysis; assay type: ADME
T2 sequence (P05177 whole entry): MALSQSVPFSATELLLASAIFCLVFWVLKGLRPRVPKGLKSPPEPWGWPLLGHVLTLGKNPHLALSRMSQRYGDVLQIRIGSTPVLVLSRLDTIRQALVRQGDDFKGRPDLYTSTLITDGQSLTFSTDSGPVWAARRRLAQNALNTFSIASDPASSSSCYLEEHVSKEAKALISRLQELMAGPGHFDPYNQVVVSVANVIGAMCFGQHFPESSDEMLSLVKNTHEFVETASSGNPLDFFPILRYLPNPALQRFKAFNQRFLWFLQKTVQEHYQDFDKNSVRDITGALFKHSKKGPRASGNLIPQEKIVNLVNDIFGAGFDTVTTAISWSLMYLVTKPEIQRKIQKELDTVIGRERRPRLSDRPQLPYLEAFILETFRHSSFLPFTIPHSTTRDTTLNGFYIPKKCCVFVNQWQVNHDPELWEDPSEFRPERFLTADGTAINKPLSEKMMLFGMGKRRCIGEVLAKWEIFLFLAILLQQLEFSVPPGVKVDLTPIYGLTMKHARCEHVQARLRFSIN
In short: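 Baculovirus/insect-cell microsomes expressing single human CYPs, 1 mg/ml protein, with 50 mM potassium phosphate (pH 7.4) or 100 mM Tris-HCl (pH 7.5). NADPH-generating system: 2 mM NADP⁺, 20 mM glucose 6-phosphate, 2 units/ml G6PDH, 10 mM MgCl₂. [¹⁴C]rivoglitazone at 20 μM, 2 h at 37°C with shaking. Control used insect-cell control supersomes. Stopped with acetonitrile; supernatant concentrated under nitrogen; metabolites analysed by radio-HPLC, LC-MS and LC-MS/MS.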

[5] = molecular target: T1, UDP-glucuronosyltransferase 1A3; assay: Activity of human UGT1A3 expressed in microsomes isolated from baculovirus infected insect cell assessed as enzyme-mediated (2S,3S,4S,5R,6R)-3,4,5-trihydroxy-6-(5-(4-((6-methoxy-1-methyl-1H-benzo[d]imidazol-2-yl)methoxy)benzyl)-2,4-dioxothiazolidin-3-yl)tetrahydro-2H-pyran-2-carboxylic acid formation at 20 uM after 4 hrs by radio-HPLC/LC-MS/MS analysis in presence of UDPGA and UDPGA/SAM; assay type: ADME
In short: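 Alamethicin (50 μg/mg protein, 15 min on ice) pretreated expressed human UGT microsomes (1 mg/ml protein) from baculovirus-infected insect cells. Incubation with [¹⁴C]rivoglitazone (20 μM) in 100 mM Tris-HCl (pH 7.5) with 10 mM MgCl₂, started by 5 mM UDPGA, 4 h at 37°C with shaking. UGT insect-cell control supersomes were run alongside. Acetonitrile stop, concentrated supernatant analysed by radio-HPLC, LC-MS and LC-MS/MS.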

[6] = molecular target: T1, UDP-glucuronosyltransferase 1A3; assay: as §1, with “2-hydroxy-3-(4-((6-methoxy-1-methyl-1H-benzo[d]imidazol-2-yl)methoxy)phenyl)propanamide” for “5-(4-((6-methoxy-1H-benzo[d]imidazol-2-yl)methoxy)benzyl)thiazolidine-2,4-dione”; assay type: ADME
[7] = Drug metabolism in monkey hepatocytes assessed as formation of (2S,3S,4S,5R,6R)-3,4,5-trihydroxy-6-(5-(4-((6-methoxy-1-methyl-1H-benzo[d]imidazol-2-yl)methoxy)benzyl)-2,4-dioxothiazolidin-3-yl)tetrahydro-2H-pyran-2-carboxylic acid at 30 uM after 3 hrs by radio-HPLC/LC-MS/MS analysis; settings: cynomolgus monkey

- Drug metabolism (Liver microsome [1]): metabolite_detected
- Drug metabolism (Liver microsome [2]): metabolite_detected
- Drug metabolism (Plasma): metabolite_detected
- Drug metabolism [3]: metabolite_not_detected
- Drug metabolism (Cytochrome P450 3A4): metabolite_detected
- Drug metabolism (Cytochrome P450 3A5): metabolite_not_detected
- Drug metabolism [4]: metabolite_not_detected
- Drug metabolism (Cytochrome P450 1A2): metabolite_not_detected
- Drug metabolism [5]: metabolite_detected
- Drug metabolism [6]: metabolite_not_detected
- Drug metabolism [7]: metabolite_detected
SMILES: COc1ccc2nc(COc3ccc(C[14CH]4SC(=O)NC4=O)cc3)n(C)c2c1.Cl (racemic)
